{"source": "ChEMBL document CHEMBL4038305", "about": "“Benzoxaborole Antimalarial Agents. Part 5. Lead Optimization of Novel Amide Pyrazinyloxy Benzoxaboroles and Identification of a Preclinical Candidate” (J Med Chem, 2017)", "key": {"Escherichia coli [1]": {"system": "Escherichia coli", "assay": "Genotoxicity in Escherichia coli WP2uvrA assessed as number of revertants per plate at 5 ug/plate in presence of rat liver S9 fraction by Ames test (reference value: 42 +/- 6)", "type": "toxicity"}, "Salmonella typhimurium [2]": {"system": "Salmonella typhimurium", "assay": "Genotoxicity in Salmonella typhimurium TA100 assessed as number of revertants per plate at 150 ug/plate in absence of rat liver S9 fraction by Ames test (reference value: 154 +/- 9)", "type": "toxicity", "details": "salmonella enterica subsp. enterica serovar typhimurium"}, "Escherichia coli [3]": {"system": "Escherichia coli", "assay": "Genotoxicity in Escherichia coli WP2uvrA assessed as number of revertants per plate at 150 ug/plate in presence of rat liver S9 fraction by Ames test (reference value: 42 +/- 6)", "type": "toxicity"}, "Escherichia coli [4]": {"system": "Escherichia coli", "assay": "Genotoxicity in Escherichia coli WP2uvrA assessed as number of revertants per plate at 500 ug/plate in absence of rat liver S9 fraction by Ames test (reference value: 45 +/- 9)", "type": "toxicity"}, "Plasmodium falciparum [5]": {"system": "Plasmodium falciparum", "assay": "Antimalarial activity against intraerythrocytic stage of Plasmodium falciparum assessed as time required for maximal killing effect at 10 times IC50 preincubated for 24 hrs followed by [3H]-hypoxanthine addition measured after 24 hrs by scintillation counting method", "type": "functional", "how_it_was_run": "(§1)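 In vitro P. falciparum parasite reduction ratio assay run at 10×, 30× and 100× IC50. Derived parameters: lag phase (time to maximal killing), PRR (parasites killed per life cycle) and PCT99.9% (time to clear 99.9% of the initial parasite population).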"}, "Salmonella typhimurium [6]": {"system": "Salmonella typhimurium", "assay": "Genotoxicity in Salmonella typhimurium TA100 assessed as number of revertants per plate at 50 ug/plate in absence of rat liver S9 fraction by Ames test (reference value: 154 +/- 9)", "type": "toxicity", "details": "salmonella enterica subsp. enterica serovar typhimurium"}, "Salmonella typhimurium [7]": {"system": "Salmonella typhimurium", "assay": "Genotoxicity in Salmonella typhimurium TA98 assessed as number of revertants per plate at 50 ug/plate in absence of rat liver S9 fraction by Ames test (reference value: 14 +/- 6)", "type": "toxicity", "details": "salmonella enterica subsp. enterica serovar typhimurium"}, "Plasmodium falciparum [8]": {"system": "Plasmodium falciparum", "assay": "Antimalarial activity against intraerythrocytic stage of Plasmodium falciparum assessed as parasite reduction ratio at 10 times IC50 preincubated for 24 hrs followed by [3H]-hypoxanthine addition measured after 24 hrs by scintillation counting method", "type": "functional", "how_it_was_run": "as §1"}, "Salmonella typhimurium [9]": {"system": "Salmonella typhimurium", "assay": "Genotoxicity in Salmonella typhimurium TA1535 assessed as number of revertants per plate at 500 ug/plate in presence of rat liver S9 fraction by Ames test (reference value: 10)", "type": "toxicity", "details": "salmonella enterica subsp. enterica serovar typhimurium"}, "Salmonella typhimurium [10]": {"system": "Salmonella typhimurium", "assay": "Genotoxicity in Salmonella typhimurium TA1535 assessed as number of revertants per plate at 5000 ug/plate in absence of rat liver S9 fraction by Ames test (reference value: 10 +/- 3)", "type": "toxicity", "details": "salmonella enterica subsp. enterica serovar typhimurium"}, "Salmonella typhimurium [11]": {"system": "Salmonella typhimurium", "assay": "Genotoxicity in Salmonella typhimurium TA1535 assessed as number of revertants per plate at 5000 ug/plate in presence of rat liver S9 fraction by Ames test (reference value: 10)", "type": "toxicity", "details": "salmonella enterica subsp. enterica serovar typhimurium"}}, "data": [{"molecule": "Cc1c(Oc2cnc(C(=O)N3CC(C)(O)C3)cn2)ccc2c1B(O)OC2", "values": [{"measurement": "Activity", "setting": "Escherichia coli [1]", "value": 37}, {"measurement": "Activity", "setting": "Salmonella typhimurium [2]", "value": 148}, {"measurement": "Activity", "setting": "Escherichia coli [3]", "value": 53}, {"measurement": "Activity", "setting": "Escherichia coli [4]", "value": 55}, {"measurement": "Time", "setting": "Plasmodium falciparum [5]", "value": 0, "unit": "h"}, {"measurement": "Activity", "setting": "Salmonella typhimurium [6]", "value": 132}, {"measurement": "Activity", "setting": "Salmonella typhimurium [7]", "value": 14}, {"measurement": "log(ratio)", "setting": "Plasmodium falciparum [8]", "value": 4.1}, {"measurement": "Activity", "setting": "Salmonella typhimurium [9]", "value": 6}, {"measurement": "Activity", "setting": "Salmonella typhimurium [10]", "value": 4}, {"measurement": "Activity", "setting": "Salmonella typhimurium [11]", "value": 6}]}]}
